Data set [1] has as its system ASCT2. It counts as cell-based, rat/human.
In data set [2] the target is T1, ASCT2 (Homo sapiens, UniProt Q15758).
T1 sequence (Q15758 1-541): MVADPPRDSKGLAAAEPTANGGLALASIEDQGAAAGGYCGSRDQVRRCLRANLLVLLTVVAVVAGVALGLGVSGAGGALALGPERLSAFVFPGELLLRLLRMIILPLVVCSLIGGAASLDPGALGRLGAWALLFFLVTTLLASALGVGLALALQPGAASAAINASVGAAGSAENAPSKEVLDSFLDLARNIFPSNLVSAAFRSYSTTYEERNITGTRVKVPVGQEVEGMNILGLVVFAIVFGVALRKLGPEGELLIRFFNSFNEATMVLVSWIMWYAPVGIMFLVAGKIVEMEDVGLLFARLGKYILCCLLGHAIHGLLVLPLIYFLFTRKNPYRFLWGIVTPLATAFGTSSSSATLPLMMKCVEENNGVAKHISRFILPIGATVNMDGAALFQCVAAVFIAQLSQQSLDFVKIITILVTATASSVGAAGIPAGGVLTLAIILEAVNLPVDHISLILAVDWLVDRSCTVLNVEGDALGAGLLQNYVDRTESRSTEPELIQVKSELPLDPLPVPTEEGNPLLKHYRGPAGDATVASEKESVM
The experiment in a line: Radiotracer flux: 14C BMAA uptake in ASCT2-transfected MDCK-II cell monolayers. Type of data set: cell-based. The method, boiled down: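 ASCT2-transfected MDCK-II cells grown as monolayers on transwell membranes, assayed 48 h after transfection. After washing, 2 mM 14C BMAA was applied apically for 5 min. Apical and basolateral solutions were then aspirated and both sides washed. Cells were extracted in acetonitrile:water (50:50) and the extract counted by liquid scintillation. Uptake is given as pmol/min/cm2 and compared with non-ASCT2-expressing control cells.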

The nature of data set [3]: Proton ionisation constants. Type of data set: physicochemical. The settings on record: pH 7.4.
Another data set concerns the target T2, rASCT2 (Rattus norvegicus, UniProt D3ZJ25).
T2 sequence (D3ZJ25 1-555): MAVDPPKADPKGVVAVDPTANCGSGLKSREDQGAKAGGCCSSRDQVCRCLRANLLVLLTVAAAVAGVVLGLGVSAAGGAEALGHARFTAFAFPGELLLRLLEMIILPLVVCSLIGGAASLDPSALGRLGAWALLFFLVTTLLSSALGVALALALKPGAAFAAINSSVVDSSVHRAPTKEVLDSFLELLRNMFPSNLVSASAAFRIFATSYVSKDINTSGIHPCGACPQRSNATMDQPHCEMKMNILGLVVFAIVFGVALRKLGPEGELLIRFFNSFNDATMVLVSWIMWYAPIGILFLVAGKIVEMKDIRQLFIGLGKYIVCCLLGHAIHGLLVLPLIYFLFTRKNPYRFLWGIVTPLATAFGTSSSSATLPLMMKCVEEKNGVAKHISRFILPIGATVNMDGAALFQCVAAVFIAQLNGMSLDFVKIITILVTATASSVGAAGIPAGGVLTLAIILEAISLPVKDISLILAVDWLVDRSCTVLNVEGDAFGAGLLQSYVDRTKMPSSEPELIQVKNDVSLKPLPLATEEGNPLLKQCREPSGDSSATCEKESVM
Nature of the data set: Glutamine uptake fluorescence assay. Type of data set: cell-based.

For data set [4] the following is noted: cited from earlier work.
Data set [5] has as its target ASCT2. The following applies: read-out: Ki (competes with alanine for the substrate binding site); cited from earlier work.
[6] abbreviates: 2 mM, pH 7.40, intracellular SCN-.
Setting [7] is: 4 mM (D-2,3-DAP: up to 4 mM), pH 7.40.

Like-named read-outs stand apart in the source and are kept apart here.

The values below come from article PMC9535927 (The Biochemical journal, 2020).

Take `NCC[C@H](N)C(=O)O` [L-DAB, L-2,4-diaminobutyric acid]: in the data set on ASCT2 [1] (setting [6]), the “current elicited on application to ASCT2-expressing cells” value (“current elicited on application” for short) is on record as “produced an inward current, however, with smaller magnitude than that generated by L-DAP”.

Turning to `NC(=O)CCCC(N)C(=O)O` (centres unmarked) [homoglutamine], the “current elicited on application” value in the data set on ASCT2 [1] (pH 7.4) is reported as “outward current”.

On to `NCCCC[C@H](N)C(=O)O` [L-lysine], for which the “current elicited on application” value in the data set with ASCT2 [1] (setting [7]) is given as “not significantly different from zero”.

For the compound `NC[C@@H](N)C(=O)O` [D-2,3-DAP], in the data set on ASCT2 [1] (setting [7]), the “current elicited on application” value is recorded as “did not produce any current”.

For `CNC[C@H](N)C(=O)O` [BMAA, β-N-Methylamino-L-Alanine], the “inward current relative to the maximum anion current induced by L-alanine” value in the data set with ASCT2 [1] (pH 7.40, V = 0 mV) was “less than 20%”. Moreover, the “uptake of 14C BMAA” value on ASCT2 [2] (2 mM, control cells (non-ASCT2 expressing)) was 163 ± 36 pmol/min/cm^2. On ASCT2 [2] (if transported at all, inferred from sensitivity of uptake assay), the “transport rate by ASCT2, fold lower than L-glutamine” value is “at least 10 fold”.

Take `NC[C@H](N)C(=O)O` [L-DAP, L-2,3-diaminopropionic acid]: the “direction of evoked current at low pH” value in the data set on ASCT2 [1] (2 mM, extracellular pH below 6.50, V = 0 mV) is “outwardly directed”. Moreover, in the data set on ASCT2 [1] (setting [6]), the “current elicited on application” value is given as “elicited an inwardly-directed current”. In addition, in the data set on ASCT2 [1] (extracellular 140 mM NaCl, intracellular 130 mM NaSCN, pH 7.4), the “apparent valence from slope of log(Km) vs. voltage” value is 0.21 ± 0.04. Also, in data set [3], the “protonation of the α-amino group” value is recorded as 20%. In addition, the “decrease in fluorescence emission in the Venus range (glutamine uptake)” value (shortened to “decrease in fluorescence emission”) on rASCT2 (500 μM glutamine plus 2 mM test compound) worked out at 1.00 ± 1.14%. Also, the “pKa of the α-amino group” value in data set [4] is 6.7.

As usually defined, the Ki is a dissociation constant, usually derived from enzyme kinetics or from competition with a known ligand. Take `O=C(O)[C@@H]1C[C@@H](Cc2ccc(-c3ccccc3)cc2)CN1` [BPP, (R)-γ-(4-biphenylmethyl)-L-proline]: at ASCT2 [5], the Ki was 3000 nM.

For `NCCC[C@H](N)C(=O)O` [L-ornithine], the “current elicited on application” value in the data set on ASCT2 [1] (setting [7]) is “not significantly different from zero”.

For the compound `N[C@@H](COCc1ccccc1)C(=O)O` [benzylserine], the “decrease in fluorescence emission” value at rASCT2 (500 μM glutamine plus 5 mM test compound) turned out to be 2.70 ± 1.25%.

`NC(=O)CC[C@H](N)C(=O)O` [glutamine]: on rASCT2 (500 μM glutamine applied externally alone), the “decrease in fluorescence emission” value is given as 11.2 ± 0.89%.
